Results on 11 compounds are retold here after ChEMBL document CHEMBL1142707, “Bisaryloxime ethers as potent inhibitors of transthyretin amyloid fibril formation” (J Med Chem, 2005).

The structures appear in SMILES notation.

Assay [1] deals with Transthyretin (Homo sapiens) (UniProt P02766). In words: Percentage compound remaining at the conclusion of the acid-mediated fibril formation assay (72 h) in absence of TTR, assay conditions, compound (7.2 uM), pH 4.4, 37C. Put shortly: (§1)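 Compound at 7.2 µM was incubated in the dark with or without 3.6 µM WT-TTR under acid fibril conditions (pH 4.4, 37 °C, 72 h). Analytical RP-HPLC peak area of the compound at the end was compared with the area at the start. Measurement error stated as 4%.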

Assay [2] shares this target. In words: Binding stoichiometry to TTR in human blood plasma determined by antibody capture/HPLC method. In kind it is cell-free. Put shortly: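 Human blood plasma spiked to 10.8 µM test compound from a 2.16 mM DMSO stock and incubated 24 h at 37 °C. Plasma was precleared with plain Sepharose for 1 h at 4 °C, then split into three aliquots for anti-TTR antibody-resin capture (20 min, 4 °C) in 10 mM Tris pH 8.0, 140 mM NaCl. Resin washed, eluted with 100 mM triethylamine pH 11.5, eluate analysed by HPLC for compound:TTR stoichiometry.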

For assay [3] the target is unchanged. As to the kind of experiment: Percentage compound remaining at the conclusion of the acid-mediated fibril formation assay (72 h), assay conditions compound (7.2 uM), WT-TTR (3.6 uM, pH 4.4, 37C). Put shortly: as §1
The target is the same in assay [4]. As to the kind of experiment: Percentage of WT-TTR (3.6 uM) amyloid fibril formation at pH 4.4 upon incubation with the compound (7.2 uM). The essentials:
(§2)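 WT-TTR (7.2 µM, 0.4 mg/mL) in 10 mM phosphate pH 7.2, 100 mM KCl, 1 mM EDTA was preincubated 30 min at 37 °C with inhibitor added from a 1.44 mM DMSO stock. An equal volume of 200 mM acetate pH 4.2 brought the sample to pH 4.4 (3.6 µM TTR, 7.2 µM compound final). Left 72 h at 37 °C, vortexed, turbidity read at 350 and 400 or 500 nm. Run in duplicate or triplicate.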

Assay [5] has the same target. As to the kind of experiment: Percentage of WT-TTR (3.6 uM) amyloid fibril formation at pH 4.4 upon incubation with the compound (7.2 uM); compound is unstable. Put shortly: as §2
For assay [6] the target is unchanged. As to the kind of experiment: Percentage compound remaining at the conclusion of the acid-mediated fibril formation assay (72 h), assay conditions compound (7.2 uM), WT-TTR (3.6 uM, pH 7.2, 37C). The essentials:
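Compound at 7.2 µM was incubated in the dark with 3.6 µM WT-TTR at 37 °C for 72 h, with the buffer held at pH 7.2. Analytical RP-HPLC peak area of the compound at the end was compared with the area at the start.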

In the case of `O=C(O)c1ccc(O/N=C/c2cc(Br)c(O)c(Br)c2)cc1`, the figures for the Activity in assay [1] and in assay [3] were 88% and 81%, respectively. Besides, in assay [2], the Binding stoichiometry was < 0.5. Besides, in assay [4], the Formation was 0%.
Regarding `Oc1c(I)cc(/C=N/Oc2ccccc2)cc1I`, the Activity in assay [1] was determined as 24%; in assay [3], 79%. The compound also returned a Binding stoichiometry in assay [2] of 0.89. In assay [4], this compound registered a Formation of 0%.
Taken in the same sequence, the figures for `O=C(O)c1ccccc1O/N=C/c1cc(Cl)cc(Cl)c1` were 4%, 74%, < 0.5 and 1%.
In the case of `O=C(O)c1cccc(O/N=C/c2cc(I)c(O)c(I)c2)c1`, the Activity worked out at 81% in assay [1] and 77% in assay [3]. For the same compound, the Binding stoichiometry in assay [2] is < 0.5. The compound also yielded a Formation in assay [4] of 0%.
Consider `Oc1c(Br)cc(/C=N/Oc2ccccc2)cc1Br`, for which the Activity was 8% in assay [1] and 76% in assay [3]. In assay [2], this compound gave a Binding stoichiometry of 1.02. Also, the Formation in assay [4] is 0%.
Turning to `O=C(O)c1ccc(O/N=C/c2cc(I)c(O)c(I)c2)cc1`, the Activity in assay [1] was found to be 91%; in assay [3], 83%. Further, the Binding stoichiometry in assay [2] was < 0.5. Also, the Formation in assay [4] worked out at 1%.
In the case of `O=C(O)c1ccc(O/N=C/c2c(Cl)cccc2Cl)cc1`, the Activity in assay [1] was determined as 85%; in assay [3] it was 81%. Moreover, the Binding stoichiometry in assay [2] amounted to 0.81. This compound returned a Formation in assay [4] of 0%.
For `O=C(O)c1ccc(O/N=C/c2ccccc2C(F)(F)F)cc1`, the Activity amounted to 79% in assay [1] and 84% in assay [3]. In assay [2], this compound came in with a Binding stoichiometry of 1.31. Also, the Formation in assay [4] came to 0%.
In the case of `O=C(O)c1ccccc1/C=N/Oc1ccccc1C(=O)O`, the Formation entry in assay [5] is reported as “Unstable”.
Consider `Oc1c(Br)cc(/C=N/Oc2ccccc2C(F)(F)F)cc1Br`, for which the Activity in assay [1] was 78%; in assay [3], 98%. The compound also showed a Binding stoichiometry in assay [2] of 1.86. This compound also came in with a Formation in assay [4] of 1%.
The compound `O=C(O)c1ccc(/C=N/Oc2ccccc2C(F)(F)F)cc1` displayed a Binding stoichiometry in assay [2] of 1.38. Further, the Activity in assay [6] is 76%; in assay [3] it was 83%. In assay [4], this compound gave a Formation of 3%.
